Experimental data reported in ChEMBL document CHEMBL2062426 (J Med Chem, 2012).
pIC50: −log10 of the molar value.

Legend:
[1] = molecular target: Neutrophil collagenase (Homo sapiens, UniProt P22894); assay: Inhibition of MMP8 using (7-methoxycoumarin-4-yl)acetyl-Pro-Leu-Gly-Leu-(3-(2,4-dinitrophenyl)-L-2,3-diaminopropionyl)Ala-Arg-NH2 as substrate incubated for 30 mins prior to substrate addition measured for 10 mins by fluorometry
Procedure, shortened: (§1)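 Activated MMP-8 or MMP-9 (2 nM) was preincubated with inhibitor (10 pM–1 mM) in 50 mM Tris-HCl pH 7.5 with 0.2 M NaCl, 5 mM CaCl2, 20 μM ZnSO4 and 0.05% Brij 35 at 37 °C for 30 min. Fluorogenic substrate (10 μL of 50 μM into 90 μL) was then added. Rates from the first 10 min were plotted against inhibitor concentration, and values are the mean of three experiments.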

[2] = molecular target: Collagenase 3 (Homo sapiens, UniProt P45452); assay: Inhibition of MMP13 using (7-methoxycoumarin-4-yl)acetyl-Pro-Leu-Gly-Leu-(3-(2,4-dinitrophenyl)-L-2,3-diaminopropionyl)Ala-Arg-NH2 as substrate incubated for 30 mins prior to substrate addition measured for 10 mins by fluorometry
[3] = molecular target: 72 kDa type IV collagenase (Homo sapiens, UniProt P08253); assay: Inhibition of MMP2 using (7-methoxycoumarin-4-yl)acetyl-Pro-Leu-Gly-Leu-(3-(2,4-dinitrophenyl)-L-2,3-diaminopropionyl)Ala-Arg-NH2 as substrate incubated for 30 mins prior to substrate addition measured for 10 mins by fluorometry
Sequence of 72 kDa type IV collagenase (P08253 whole entry): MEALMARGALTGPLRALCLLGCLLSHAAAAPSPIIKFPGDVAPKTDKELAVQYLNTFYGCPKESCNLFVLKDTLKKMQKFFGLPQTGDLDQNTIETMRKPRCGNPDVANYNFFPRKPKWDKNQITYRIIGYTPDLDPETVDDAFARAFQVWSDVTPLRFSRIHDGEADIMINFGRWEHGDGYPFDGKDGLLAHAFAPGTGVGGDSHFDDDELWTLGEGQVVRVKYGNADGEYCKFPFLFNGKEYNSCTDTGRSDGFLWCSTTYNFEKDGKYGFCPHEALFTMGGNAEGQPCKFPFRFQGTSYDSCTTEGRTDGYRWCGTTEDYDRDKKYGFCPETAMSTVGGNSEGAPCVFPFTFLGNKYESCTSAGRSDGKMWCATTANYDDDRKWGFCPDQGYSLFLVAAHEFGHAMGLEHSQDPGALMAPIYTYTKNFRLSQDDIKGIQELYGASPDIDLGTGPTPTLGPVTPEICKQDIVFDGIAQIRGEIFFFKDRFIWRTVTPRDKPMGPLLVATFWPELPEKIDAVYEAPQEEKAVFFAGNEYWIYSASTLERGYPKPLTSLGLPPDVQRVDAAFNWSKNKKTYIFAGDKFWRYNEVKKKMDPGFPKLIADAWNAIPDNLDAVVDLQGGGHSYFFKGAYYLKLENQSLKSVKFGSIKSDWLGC

[4] = molecular target: Matrix metalloproteinase-9 (Homo sapiens, UniProt P14780); assay: Inhibition of MMP9 using (7-methoxycoumarin-4-yl)acetyl-Pro-Leu-Gly-Leu-(3-(2,4-dinitrophenyl)-L-2,3-diaminopropionyl)Ala-Arg-NH2 as substrate incubated for 30 mins prior to substrate addition measured for 10 mins by fluorometry; procedure, shortened: as §1
Sequence of Matrix metalloproteinase-9 (P14780 whole entry): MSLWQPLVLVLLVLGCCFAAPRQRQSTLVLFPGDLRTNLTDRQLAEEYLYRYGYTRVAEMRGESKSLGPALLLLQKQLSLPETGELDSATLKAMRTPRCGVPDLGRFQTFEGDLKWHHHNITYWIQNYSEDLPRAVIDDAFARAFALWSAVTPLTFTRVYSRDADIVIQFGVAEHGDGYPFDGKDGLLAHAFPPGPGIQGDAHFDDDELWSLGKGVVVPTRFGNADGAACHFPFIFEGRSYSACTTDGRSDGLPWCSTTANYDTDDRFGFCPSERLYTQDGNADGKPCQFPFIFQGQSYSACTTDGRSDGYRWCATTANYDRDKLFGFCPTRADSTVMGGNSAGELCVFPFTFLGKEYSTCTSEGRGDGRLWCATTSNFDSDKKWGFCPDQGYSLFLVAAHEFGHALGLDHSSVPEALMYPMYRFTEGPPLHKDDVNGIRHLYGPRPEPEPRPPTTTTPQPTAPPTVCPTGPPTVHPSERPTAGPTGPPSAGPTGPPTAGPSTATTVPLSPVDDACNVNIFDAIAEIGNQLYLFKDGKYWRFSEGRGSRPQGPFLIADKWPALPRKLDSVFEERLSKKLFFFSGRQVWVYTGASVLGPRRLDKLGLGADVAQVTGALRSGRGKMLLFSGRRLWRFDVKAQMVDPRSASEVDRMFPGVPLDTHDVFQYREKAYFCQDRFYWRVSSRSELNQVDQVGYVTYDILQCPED

Sequence of Neutrophil collagenase (P22894 whole entry): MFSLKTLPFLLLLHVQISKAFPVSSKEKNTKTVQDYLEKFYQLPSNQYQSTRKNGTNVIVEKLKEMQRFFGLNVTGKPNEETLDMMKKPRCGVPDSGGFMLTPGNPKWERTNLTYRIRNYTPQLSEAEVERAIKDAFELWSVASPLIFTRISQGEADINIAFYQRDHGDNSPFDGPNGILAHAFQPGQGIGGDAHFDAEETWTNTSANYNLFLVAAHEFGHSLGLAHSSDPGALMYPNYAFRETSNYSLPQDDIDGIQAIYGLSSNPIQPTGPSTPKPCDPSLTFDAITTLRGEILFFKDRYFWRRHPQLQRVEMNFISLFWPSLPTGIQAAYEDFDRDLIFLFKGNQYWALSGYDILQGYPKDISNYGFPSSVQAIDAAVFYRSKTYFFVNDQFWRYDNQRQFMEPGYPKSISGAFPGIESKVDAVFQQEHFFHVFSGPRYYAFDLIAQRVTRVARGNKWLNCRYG

Structure (SMILES)	pIC50 [1]	pIC50 [2]	pIC50 [3]	pIC50 [4]
COc1ccc(S(=O)(=O)N(Cc2ccc(OCCOCCOCCOCCOCc3cn(CCOCCOCCOCCF)nn3)cc2)[C@@H](C(=O)NO)C(C)C)cc1	8.30	8.40	8.40	8.30
COc1ccc(S(=O)(=O)N(Cc2ccc(OCCOCCOCCOCCOCc3cn(CCF)nn3)cc2)[C@@H](C(=O)NO)C(C)C)cc1	9.70	8.22	8.70	9.22
COc1ccc(S(=O)(=O)N(Cc2ccc(OCCOCCOCCOCCn3cc(COCCOCCOCCOCCOCCF)nn3)cc2)[C@@H](C(=O)NO)C(C)C)cc1	8.52	9.00	8.40	8.52
COc1ccc(S(=O)(=O)N(Cc2cn(CCOS(=O)(=O)c3ccc(C)cc3)nn2)[C@@H](C(=O)NO)C(C)C)cc1	8.10	8.30	6.97	8.15
COc1ccc(S(=O)(=O)N(Cc2cn(CCF)nn2)[C@@H](C(=O)NO)C(C)C)cc1	10.70	11.22	9.89	10.52

Continued by rising pIC50 [1], values first:

pIC50 [1]	pIC50 [2]	pIC50 [3]	pIC50 [4]	Structure (SMILES)
7.24	7.74	7.52	7.37	COc1ccc(S(=O)(=O)N(Cc2ccc(OCCOCCOCCOCCOCc3cn([C@@H]4O[C@H](CO)[C@@H](O)[C@H](O)[C@H]4F)nn3)cc2)[C@@H](C(=O)NO)C(C)C)cc1
7.85	8.00	8.30	8.70	C#CCN([C@@H](C(=O)NO)C(C)C)S(=O)(=O)c1ccc(OC)cc1
9.96	10.05	9.46	9.43	C#CCOCCOCCOCCOCCOc1ccc(CN([C@@H](C(=O)NO)C(C)C)S(=O)(=O)c2ccc(OC)cc2)cc1
